Data: publication PMC8122083 (ACS infectious diseases, 2021)

Legend:
H. pylori ATCC 43504 = test: H. pylori IC50 dose response; type: cell-based; details: Helicobacter pylori, ATCC43504, read-out: H. pylori ATCC 43504 pIC50 (converted)
Cytotoxicity assay = type: cell-based; details: human, FaDu cells
Outline: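 FaDu cells, maintained per ATCC protocols, were seeded in EMEM with 10% FBS at 3 x 10^5 cells/ml and grown 24 h at 37°C, 5% CO2. Medium was replaced with two-fold serial dilutions of test compound in fresh medium for 72 h, then with FBS-free EMEM plus resazurin (final 0.15 mM) for 3-5 h. Fluorescence read at ex 540/em 590 nm. IC50 fitted from percent inhibition versus growth controls, converted to pIC50, and reported as mean ± S.E.M.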

H. pylori [1] = test: H. pylori IC50 of high-throughput screening hits; type: cell-based; details: Helicobacter pylori, read-out: H. pylori IC50
H. pylori SS1 = test: H. pylori IC50 dose response; type: cell-based; details: Helicobacter pylori, SS1, read-out: H. pylori SS1 pIC50 (converted)
H. pylori [2] = details: cited from earlier work

OCCCNc1ncnc2sc(-c3ccccc3)cc12 [Compound 1, 3-((6-phenylthieno[2,3-d]pyrimidin-4-yl)amino)propan-1-ol]
IC50 (H. pylori ATCC 43504): 1.58 µM | IC50 at 72 h (Cytotoxicity assay): 126 µM | IC50 (H. pylori [1]): 1.55 µM | IC50 (H. pylori SS1): 1.58 µM

CC[C@H]1OC(=O)[C@H](C)[C@@H](O[C@H]2C[C@@](C)(OC)[C@@H](O)[C@H](C)O2)[C@H](C)[C@@H](O[C@@H]2O[C@H](C)C[C@H](N(C)C)[C@H]2O)[C@](C)(OC)C[C@@H](C)C(=O)[C@H](C)[C@@H](O)[C@]1(C)O [clarithromycin]
H. pylori minimum inhibitory concentration (MIC) (H. pylori [2]): 8 ng/mL
